# Data taken from ChEMBL document CHEMBL3046177, “Plant growth inhibitory activity of p-hydroxyacetophenones and tremetones from Chilean endemic Baccharis species and some analogous: a comparative study” (J Agric Food Chem, 2002).
# pIC50: −log10 of the molar value. Active and inactive are the calls of the source. No cut-off for these calls is given here.
# Experiments:
# Physalis ixocarpa [1] = test: Phytotoxicity against Physalis ixocarpa assessed as inhibition of root development during seeding stage after 120 hr; format: functional, organism-based; conditions: for pIC50: read-out: I50
# Method in brief: (§1)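 Petri-dish seedling assay on filter paper wetted with test solution (MeOH < 1%), 28 °C in the dark. Coleoptile/hypocotyl and root lengths of all germinated seeds measured after 120 h, then plants dried to constant weight at 40 °C. Three replicates; 50% inhibitory concentrations by Probit analysis of percent inhibition versus concentration.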
# Trifolium pratense [2] = test: Phytotoxicity against Trifolium pratense (red clover) assessed as inhibition of seed germination after 48 hr; format: functional
# Method in brief: (§2)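 Seeds of uniform size on Whatman No.1 filter paper in 85 mm Petri dishes, wetted with 8 or 10 mL deionized water or test solution (MeOH < 1%); controls got matching water/methanol. Sealed, incubated at 28 °C in the dark, scored at 48 h intervals; germination = 1 mm radicle extrusion. Three replicates.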
# Trifolium pratense [3] = test: Phytotoxicity against Trifolium pratense (red clover) assessed as inhibition of shoot development during seeding stage after 120 hr; format: functional, organism-based; conditions: for pIC50: read-out: I50; method in brief: as §1
# Trifolium pratense [4] = test: Phytotoxicity against Trifolium pratense (red clover) assessed as inhibition of seed respiration during germination after 72 hr; format: functional, organism-based; conditions: read-out: I50
# Method in brief: (§3)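 Oxygen uptake of germinating seeds measured polarographically with a Clark-type electrode at 25 °C in a nonilluminated cell over 5 and 10 min, at several compound concentrations. Expressed as percent of control (100%). Three experiments; RI50 from Probit analysis.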
# Spinacia oleracea [5] = test: Inhibition of ATP synthesis in Spinacia oleracea (spinach) chloroplasts; format: functional
# Method in brief: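 Spinach thylakoids in 100 mM sorbitol, 5 mM MgCl2, 10 mM KCl, 1 mM Na+-tricine, pH 8, with 50 µM methyl viologen as Hill-reaction electron acceptor. Illuminated at 20 °C through 1% CuSO4 filter. ATP synthesis measured titrimetrically.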
# Physalis ixocarpa [6] = test: Phytotoxicity against Physalis ixocarpa assessed as inhibition of shoot development during seeding stage after 120 hr; format: functional, organism-based; conditions: for pIC50: read-out: I50; method in brief: as §1
# Lactuca sativa [7] = test: Phytotoxicity against Lactuca sativa (lettuce) assessed as inhibition of seed germination after 48 hr; format: functional; method in brief: as §2
# [8] = Antioxidant activity assessed as inhibition of bleaching of water soluble crocin measured every 5 min by spectrophotometric analysis; format: functional
# Method in brief: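 Aqueous mixture of 10 µM crocin, 1 mM t-BuOOH and 0.5 M t-BuOH with serial dilutions of test compound, placed under UV254 light; crocin bleaching (absorbance decrease) and fluorescence emission at 440 and 470 nm followed every 5 min. Three experiments, mean ± SEM.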
# Spinacia oleracea [9] = test: Inhibition of H+ uptake in Spinacia oleracea (spinach) chloroplasts; format: functional
# Method in brief: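 Spinach thylakoids (from isolated chloroplasts, in sorbitol/tricine/MgCl2/NaCl buffer, pH 7.8) in 100 mM sorbitol, 5 mM MgCl2, 10 mM KCl, 1 mM Na+-tricine, pH 8, with 50 µM methyl viologen. Illuminated at 20 °C through 1% CuSO4 filter. H+ uptake recorded as pH rise from 8.0 to 8.1 with combination microelectrode on expanded scale.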
# Physalis ixocarpa [10] = test: Phytotoxicity against Physalis ixocarpa assessed as inhibition of seed germination after 48 hr; format: functional; method in brief: as §2
# Lactuca sativa [11] = test: Phytotoxicity against Lactuca sativa (lettuce) assessed as inhibition of seed respiration during germination after 72 hr; format: functional, organism-based; conditions: read-out: I50; method in brief: as §3
# Phaseolus vulgaris = test: Inhibition of mitochondrial respiration in Phaseolus vulgaris root mitochondria assessed as reduction of oxygen uptake; format: functional; conditions: read-out: I50
# Method in brief: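 Mitochondria from roots of 72 h dark-grown (28 °C) bean seedlings, Percoll-gradient purified, 0.3-0.5 mg protein (Bradford) per run; integrity checked with HCN. Compounds in 0.5% methanol added after a constant state 3 rate with […] was reached. O2 uptake by Clark electrode; control is mitochondria with 0.5% MeOH. Three experiments; I50 by Probit.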
# Lactuca sativa [12] = test: Phytotoxicity against Lactuca sativa (lettuce) assessed as inhibition of root development during seeding stage after 120 hr; format: functional, organism-based; conditions: for pIC50: read-out: I50; method in brief: as §1
# Lolium multiflorum [13] = test: Phytotoxicity against Lolium multiflorum (Italian ryegrass) assessed as inhibition of seed germination after 48 hr; format: functional; method in brief: as §2
# Lolium multiflorum [14] = test: Phytotoxicity against Lolium multiflorum (Italian ryegrass) assessed as inhibition of shoot development during seeding stage after 120 hr; format: functional, organism-based; conditions: for pIC50: read-out: I50; method in brief: as §1
# Lactuca sativa [15] = test: Phytotoxicity against Lactuca sativa (lettuce) assessed as inhibition of shoot development during seeding stage after 120 hr; format: functional, organism-based; conditions: for pIC50: read-out: I50; method in brief: as §1
# Trifolium pratense [16] = test: Phytotoxicity against Trifolium pratense (red clover) assessed as inhibition of root development during seeding stage after 120 hr; format: functional, organism-based; conditions: for pIC50: read-out: I50; method in brief: as §1
# Physalis ixocarpa [17] = test: Phytotoxicity against Physalis ixocarpa assessed as inhibition of seed respiration during germination after 72 hr; format: functional, organism-based; conditions: read-out: I50; method in brief: as §3
# Lolium multiflorum [18] = test: Phytotoxicity against Lolium multiflorum (Italian ryegrass) assessed as inhibition of seed respiration during germination after 72 hr; format: functional, organism-based; conditions: read-out: I50; method in brief: as §3
# Lolium multiflorum [19] = test: Phytotoxicity against Lolium multiflorum (Italian ryegrass) assessed as inhibition of root development during seeding stage after 120 hr; format: functional, organism-based; conditions: for pIC50: read-out: I50; method in brief: as §1
# [20] = tested on: Radical scavenging activity; test: Antioxidant activity assessed as DPPH free radical scavenging activity after 30 min by TLC autographic assay; format: functional; conditions: in the assay text read “spectrophotometric assay” for “TLC autographic assay”; read-out: I50
# Trifolium pratense [21] = test: Increase of root development during seeding stage in Trifolium pratense (red clover) at 50 to 300 uM after 120 hr; format: functional, organism-based; method in brief: as §1
# Lactuca sativa [22] = test: Increase of root development during seeding stage in Lactuca sativa (lettuce) at 50 to 300 uM after 120 hr; format: functional, organism-based; method in brief: as §1
# [23] = tested on: Lolium multiflorum (ryegrass); test: Phytotoxicity against Lolium multiflorum (ryegrass) assessed as inhibition of seed germination at 500 uM after 48 hr
# Trifolium pratense [24] = test: Phytotoxicity against Trifolium pratense (red clover) assessed as inhibition of seed respiration during germination after 24 hr; format: functional, organism-based; method in brief: as §3
# Lolium multiflorum [25] = test: Phytotoxicity against Lolium multiflorum (Italian ryegrass) assessed as inhibition of seed germination at 500 uM after 48 hr; format: functional; method in brief: as §2
# Lactuca sativa [26] = test: Phytotoxicity against Lactuca sativa (lettuce) assessed as inhibition of seed respiration during germination after 24 hr; format: functional, organism-based; method in brief: as §3
# Lolium multiflorum [27] = test: Increase of seed respiration during germination in Lolium multiflorum (Italian ryegrass)at 30 uM; format: functional, organism-based; method in brief: as §3
# Trifolium pratense [28] = test: Increase of shoot development during seeding stage in Trifolium pratense (red clover) at 200 uM after 120 hr; format: functional, organism-based; method in brief: as §1
# Physalis ixocarpa [29] = test: Increase of shoot development during seeding stage in Physalis ixocarpa up to 50 uM after 120 hr; format: functional, organism-based; method in brief: as §1
# Lolium multiflorum [30] = test: Phytotoxicity against Lolium multiflorum (Italian ryegrass) assessed as inhibition of seed respiration during germination at 300 to 500 uM after 24 hr; format: functional, organism-based; method in brief: as §3
# Lolium multiflorum [31] = test: Phytotoxicity against Lolium multiflorum (Italian ryegrass) assessed as inhibition of seed respiration during germination after 24 hr; format: functional, organism-based; method in brief: as §3
# Physalis ixocarpa [32] = test: Phytotoxicity against Physalis ixocarpa assessed as inhibition of seed respiration during germination after 24 hr; format: functional, organism-based; method in brief: as §3
Compound,pIC50 (Physalis ixocarpa [1]),GI50 (Trifolium pratense [2]),pIC50 (Trifolium pratense [3]),pIC50 (Physalis ixocarpa [6]),GI50 (Lactuca sativa [7]),GI50 (Physalis ixocarpa [10]),pIC50 (Lactuca sativa [12]),GI50 (Lolium multiflorum [13]),pIC50 (Lolium multiflorum [14]),pIC50 (Lactuca sativa [15]),pIC50 (Trifolium pratense [16]),pIC50 (Lolium multiflorum [19]),Activity (Trifolium pratense [21]),Activity (Lactuca sativa [22]),inhibition at 500 µM [23],I50 (Trifolium pratense [24]),inhibition at 500 µM (Lolium multiflorum [25]),I50 (Lactuca sativa [26]),Activity (Lolium multiflorum [27]),Activity (Trifolium pratense [28]),further results
C=C(C)[C@H]1Cc2c(ccc(C(C)=O)c2O)O1 [4-HYDROXY TREMETONE],4.90,17.8 µM,4.32,4.82,21 µM,16.6 µM,4.78,25.5 µM,4.58,4.72,4.33,4.65,–,–,–,–,–,–,–,–,pIC50 (Trifolium pratense [4]): 4.66; inhibition (Spinacia oleracea [5]): Dose-dependent effect; inhibition [8]: Active; inhibition (Spinacia oleracea [9]): Dose-dependent effect; pIC50 (Spinacia oleracea [9]; read-out: I50): 4.69; pIC50 (Lactuca sativa [11]): 4.57; pIC50 (Phaseolus vulgaris): 4.35; pIC50 (Physalis ixocarpa [17]): 4.54; pIC50 (Lolium multiflorum [18]): 4.41; pIC50 [20]: 4.27
C=C(C)[C@H]1Cc2c(ccc(C(C)=O)c2OC(C)=O)O1 [4-ACETYL TREMETONE],4.15,40 µM,4.35,4.18,85.5 µM,55.2 µM,4.06,79.9 µM,4.06,4.05,4.35,4.09,Active,Active,30%,inactive,30%,inactive,Active,Active,Activity (Physalis ixocarpa [29]): Active; Activity (Lolium multiflorum [30]): Active; I50 (Lolium multiflorum [31]): inactive; I50 (Physalis ixocarpa [32]): inactive
CC(=O)c1ccc(O[C@@H]2O[C@H](CO)[C@@H](O)[C@H](O)[C@H]2O)cc1 [PICEIN],–,inactive,–,–,inactive,inactive,–,inactive,–,–,–,–,Active,Active,30%,inactive,30%,inactive,Active,Active,I50 (Physalis ixocarpa [1]): inactive; I50 (Trifolium pratense [3]): inactive; I50 (Physalis ixocarpa [6]): inactive; I50 (Lactuca sativa [12]): inactive; I50 (Lolium multiflorum [14]): inactive; I50 (Lactuca sativa [15]): inactive; I50 (Trifolium pratense [16]): inactive; Activity (Physalis ixocarpa [29]): Active; Activity (Lolium multiflorum [30]): Active; I50 (Lolium multiflorum [31]): inactive; I50 (Physalis ixocarpa [32]): inactive; I50 (Lolium multiflorum [19]): inactive
